Source: paper PMC8103725 (FASEB BioAdvances, 2021)
pIC50: −log10 of the molar value.

Legend:
[1] = target: HEG1–KRIT1 interaction (EGFP‐KRIT1 FERM domain binding to HEG1 cytoplasmic tail on beads) (Homo sapiens, UniProt O00522); assay: Flow cytometry bead assay for the HEG1–KRIT1 FERM domain interaction; details: for inhibition of the HEG1–KRIT1 interaction: result in words
HUVEC = assay: Genome‐wide RNA sequencing of HUVEC; assay type: cell-based, human; details: same conditions as HKi2, vs vehicle; data not shown
Outline: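 HUVEC (passages 4–7) were grown on fibronectin in complete EGM‑2 at 37°C, 5% CO2, then given 75 μM test compound or DMSO for 24 h. Only RNA with RIN >8 was used; 400 ng went into TruSeq stranded mRNA libraries. Libraries were sequenced on HiSeq2500 (SR100, 30 million reads), mapped to GRCh release 96 with Hisat2, and analysed for differential expression with EdgeR.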

hCMEC/D3 cells [2] = assay: qPCR of KLF4 and KLF2 mRNA in hCMEC/D3 cells; assay type: cell-based, human; details: 50 μM, 4 h
Outline: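 Test compound came from a 10 mM DMSO stock, rotated 30 min at RT before use. hCMEC/D3 cells (passages 30–37, collagen‑coated, EGM‑2 MV, 37°C/5% CO2) were treated at the indicated doses (12 h dose–response) or over a time course, versus DMSO. RNA was extracted with TRIzol, and 1 µg was reverse‑transcribed with SuperScript III. qPCR used actin normalization and 2−ΔΔCT. Results are relative to vehicle ± SEM: n=3 t test, or n=4 one‑way ANOVA.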

[3] = system: PARD3 binding to HEG1 cytoplasmic tail; assay: PARD3 pulldown assay with HEG1 matrix; design: species or system human; details: HUVEC lysates, 35 μM compound
Outline: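 Clarified lysate (600 μg) was rotated overnight at 4°C with 20 μL neutravidin agarose carrying HEG1 wild‑type (1274–1381) or ΔYF (1274–1379) tail. Incubations contained DMSO, 35 μM test compound or 35 μM 2‑hydroxy‑1‑naphthoic acid. After three washes, bound PARD3 was detected by SDS–PAGE immunoblot with rabbit polyclonal anti‑PARD3.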

hCMEC/D3 cells [4] = assay: Propidium iodide staining, cell viability; assay type: cell-based, human; details: 50 μM, 24 h, vs vehicle
Outline: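 hCMEC/D3 cells were treated with test compound or the same DMSO concentration, then resuspended in PBS with 1% BSA and stained with propidium iodide. Samples were analysed by flow cytometry, counting PI‑positive cells as dead. Results are percentage viable cells ± SEM, n=3, one‑way ANOVA.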

hCMEC/D3 cells [5] = assay: Western blot of pAkt‐S473 and total Akt in hCMEC/D3 cells; assay type: cell-based, human; details: for effect on Akt phosphorylation induced by HKi2: with HKi2 50 μM, MK‐2206 20 μM, LY294002 10 μM
Outline: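 hCMEC/D3 cells were treated with 50 μM test compound or DMSO and washed twice in ice‑cold HBSS. They were lysed in RIPA (50 mM Tris pH 7.5, 150 mM NaCl, 1% NP‑40, 0.5% deoxycholate, 0.1% SDS, 2 mM EDTA, 50 mM NaF) with protease/phosphatase inhibitors and 1 mM Na3VO4. Lysates were spun at 20,000xg for 15 min at 4°C, resolved on 4–12% gels, and immunoblotted for phospho‑Akt Ser473 (1:250) and total Akt. Data are mean ± SEM.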

[6] = system: klf2a expression in arterial and venous endothelium; assay: Zebrafish klf2a reporter Tg; assay type: in vivo; details: 4 μM, 4 h from 26 hpf
Outline: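 Tg(klf2a:H2B‑EGFP);Tg(kdrl:mCherry) embryos were exposed to test compound dissolved in fish egg water. At 30 hpf they were paralysed with tricaine and imaged by confocal microscopy. Nuclear EGFP intensity in vasculature was measured on nuclei outlined through Z, seven nuclei per embryo. Each experiment used two treated and two control embryos; two independent experiments were analysed.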

[7] = Aqueous solubility in assay buffer; assay type: physicochemical; details: assay buffer conditions

HEG1–KRIT1 interaction (EGFP‐KRIT1 FERM domain binding to HEG1 cytoplasmic tail on beads), sequence (O00522 417-736): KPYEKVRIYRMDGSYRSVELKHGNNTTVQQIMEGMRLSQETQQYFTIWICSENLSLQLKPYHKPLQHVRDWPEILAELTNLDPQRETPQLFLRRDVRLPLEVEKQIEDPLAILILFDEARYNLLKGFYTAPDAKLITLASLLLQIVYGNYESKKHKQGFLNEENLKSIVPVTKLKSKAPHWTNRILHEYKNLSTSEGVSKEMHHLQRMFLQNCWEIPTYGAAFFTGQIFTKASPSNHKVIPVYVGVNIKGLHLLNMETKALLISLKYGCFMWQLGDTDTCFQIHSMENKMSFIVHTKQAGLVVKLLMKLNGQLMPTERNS

## O=Cc1cc(-c2ccccc2)ccc1O [Compound 6]
[1]
  inhibition of the HEG1–KRIT1 interaction: moderate inhibition activity

## O=Cc1nccc2ccccc12 [Compound 8]
[1]
  inhibition of the HEG1–KRIT1 interaction: no inhibition

## O=C(O)c1c(O)ccc2ccccc12 [Compound 9, 2‐hydroxy‐1‐naphthoic acid]
HUVEC
  effects on HUVECs gene expression by RNA‐Seq: no significant effects
hCMEC/D3 cells [2]
  KLF2 mRNA levels: did not elevate
  KLF4 mRNA levels: did not elevate
[1]
  inhibition of the HEG1–KRIT1 interaction: does not block KRIT1 binding to HEG1
[3]
  PARD3 binding to HEG1: no effects
hCMEC/D3 cells [4]
  cell viability: no statistical difference
hCMEC/D3 cells [5]; 50 μM, 4 h
  Akt phosphorylation (pAkt‐S473): did not elevate Akt activity
[6]
  nuclear EGFP (klf2a reporter) in arterial and venous endothelium: no effects

## CC(NC(=O)c1ccccc1/N=C/c1c(O)ccc2ccccc12)c1ccccc1 (centres unmarked) [HKi1, Sirtinol]
[1]; IC50, competition, 70 nM EGFP‐KRIT1 FERM domain, 150 nM HEG1 on the beads
  pIC50: ~5.00
[7]
  aqueous solubility: poor solubility

## O=c1cc(N2CCOCC2)oc2c(-c3ccccc3)cccc12 [LY294002]
hCMEC/D3 cells [5]
  effect on Akt phosphorylation induced by HKi2: prevented an increase in Akt signaling

## NC1(c2ccc(-c3nc4ccn5c(=O)[nH]nc5c4cc3-c3ccccc3)cc2)CCC1 [MK‐2206]
hCMEC/D3 cells [5]
  effect on Akt phosphorylation induced by HKi2: prevent the increase in Akt phosphorylation
